Measurements published in ChEMBL document CHEMBL4251573, “Synthesis and biological evaluation of N-substituted 3-oxo-1,2,3,4-tetrahydro-quinoxaline-6-carboxylic acid derivatives as tubulin polymerization inhibitors” (Eur J Med Chem, 2018).
Activity calls are given as the source filed them. The rule behind the calls is not given here.

Key:
HeLa = test: Antiproliferative activity against human HeLa cells after 72 hrs by MTT assay; format: functional, cell-based
Outline: (§1)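 HeLa and SMMC-7721 cells in log phase were seeded at 4000-6000 cells/well. After 24 h, quadruplicate wells were treated with a series of concentrations for 72 h. DMSO stocks were 5 mmol/L, with final DMSO below 0.1%. MTT (10 mg/mL in PBS) was added for 4 h, medium replaced with DMSO, and OD read at 490 nm. IC50 came from at least five concentrations; mean and SD of at least three independent experiments.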

SMMC-7721 = test: Antiproliferative activity against human SMMC7721 cells after 72 hrs by MTT assay; format: functional, cell-based; conditions: SMMC-7721, 72 h; outline: as §1
K562 = test: Antiproliferative activity against human K562 cells after 72 hrs by MTT assay; format: functional, cell-based; conditions: K562, 72 h
Outline: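 K562 cells were grown in RPMI 1640 with 10% FBS at 37 °C in 5% CO2, then seeded at 4000-6000 cells/well. Quadruplicate wells were exposed to drug for 72 h, with final DMSO below 0.1%. After 4 h with MTT, solubilizer (10% SDS, 5% isobutyl alcohol, 0.01 M HCl) was added for 12 h, then OD read at 490 nm. IC50 came from at least five concentrations; mean and SD of at least three experiments.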

Sus scrofa = species: Sus scrofa; test: Competitive binding affinity to porcine brain tubulin at 0.1 to 10 uM preincubated for 1 hr followed by colchicine addition measured after 1 hr by fluorescence assay
Outline: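 Tubulin (4 μM) in 80 mM PIPES pH 6.9, 2 mM MgCl2 and 0.5 mM EGTA was preincubated 1 h at 37 °C with 0.1, 1, 5 or 10 μM test agent, with DMSO as control. Colchicine (10 μM) was then added for another 1 h at 37 °C. Tubulin-colchicine fluorescence was read at ex 340/em 435 nm and normalized to DMSO; at least three replicates, mean ± SD.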

Tubulin (Homo sapiens) = Tubulin (Homo sapiens) (UniProt P68371+Q9H4B7+P0DPH7+P68366+Q13509+Q71U36+P04350+Q3ZCM7+P07437+P68363+Q9BQE3+Q6PEY2+Q13885+Q9BVA1+Q9BUF5); test: Inhibition of tubulin (unknown origin) polymerization at 20 uM after 40 mins by fluorescence assay; format: protein-complex assay
Outline: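 Polymerization was run with a fluorescence kit. Compound, in duplicate, was warmed 1 min at 37 °C before adding cold tubulin mix (2 mg/mL tubulin, 80 mM PIPES pH 6.9, 2.0 mM MgCl2, 0.5 mM EGTA, 1.0 mM GTP, 15% glycerol). Fluorescence was read at ex 360/em 450 nm every minute for 1 h at 37 °C and scored at 40 min against 0.1% DMSO vehicle.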

For `CCCCNC(=O)c1ccc2c(c1)NC(=O)CN2Cc1cc(OC)c(OC)c(OC)c1`, the IC50 (HeLa) was 37.5 µM, the IC50 (SMMC-7721) was 39.7 µM and the IC50 (K562) was 43 µM.

In the case of `COC(=O)c1ccc2c(c1)NC(=O)CN2C(=O)c1ccc(F)cc1`, the IC50 (HeLa) is reported as 15.9 µM, the IC50 (SMMC-7721) is reported as 7.69 µM and the IC50 (K562) is reported as 9.8 µM.

In the case of `CC(=O)O[C@H]1C(=O)[C@@]2(C)[C@H]([C@H](OC(=O)c3ccccc3)[C@]3(O)C[C@H](OC(=O)[C@H](O)[C@@H](NC(=O)c4ccccc4)c4ccccc4)C(C)=C1C3(C)C)[C@]1(OC(C)=O)CO[C@@H]1C[C@@H]2O`, the Activity (Sus scrofa) is reported as “inactive”.

With `COc1ccc(C(=O)N2CC(=O)Nc3cc(C(=O)Nc4ccccc4)ccc32)cc1OC` the IC50 (HeLa) was 24.9 µM, the IC50 (SMMC-7721) was 34.4 µM and the IC50 (K562) was 42.9 µM.

Molecule `COc1cc(CN2CC(=O)Nc3cc(C(=O)O)ccc32)cc(OC)c1OC` has an IC50 (HeLa) of 32.2 µM, an IC50 (SMMC-7721) of 39 µM and an IC50 (K562) of 35.9 µM.

In the case of `COc1ccc(/C=C\c2cc(OC)c(OC)c(OC)c2)cc1O` [COMBRETASTATIN A4], the IC50 (SMMC-7721) is reported as 0.0038 µM and the IC50 (K562) is reported as 0.013 µM.

`COc1cc(C(=O)N2CC(=O)Nc3cc(C(=O)N4CCOCC4)ccc32)cc(OC)c1OC` was tested, and the IC50 (HeLa) was over 50 µM, the IC50 (SMMC-7721) was 39.2 µM and the IC50 (K562) was over 50 µM.

`COC(=O)c1ccc2c(c1)NC(=O)CN2Cc1cc(OC)c(OC)c(OC)c1` was tested, and the IC50 (HeLa) was 2.76 µM, the inhibition (Tubulin (Homo sapiens)) was “Active” and the IC50 (SMMC-7721) was 2.69 µM. The IC50 (K562) was 3.42 µM.

In the case of `CCCCNC(=O)c1ccc2c(c1)NC(=O)CN2C(=O)c1ccc(OC)c(OC)c1`, the IC50 (HeLa) is reported as over 50 µM, the IC50 (SMMC-7721) is reported as over 50 µM and the IC50 (K562) is reported as over 50 µM.

Work on `COc1cccc2c1C(=O)c1c(O)c3c(c(O)c1C2=O)C[C@@](O)(C(=O)CO)C[C@@H]3O[C@H]1C[C@H](N)[C@H](O)[C@H](C)O1` [DOXORUBICIN] yielded an IC50 (SMMC-7721) of 1.59 µM and an IC50 (K562) of 0.89 µM.

`COC(=O)c1ccc2c(c1)NC(=O)CN2Cc1ccc(OC)c(OC)c1` gave an IC50 (HeLa) of 38.1 µM, an IC50 (SMMC-7721) of 33.2 µM and an IC50 (K562) of 43.6 µM.

In the case of `CCCCNC(=O)c1ccc2c(c1)NC(=O)CN2C(=O)c1cc(OC)c(OC)c(OC)c1`, the IC50 (HeLa) is reported as over 50 µM, the IC50 (SMMC-7721) is reported as 43.1 µM and the IC50 (K562) is reported as over 50 µM.

In the case of `COc1ccc(C(=O)N2CC(=O)Nc3cc(C(=O)N4CCOCC4)ccc32)cc1OC`, the IC50 (HeLa) is reported as 34.9 µM, the IC50 (SMMC-7721) is reported as 34.9 µM and the IC50 (K562) is reported as over 50 µM.

`COC(=O)c1ccc2c(c1)NC(=O)CN2C(=O)Cc1cc(OC)c(OC)c(OC)c1` showed an IC50 (HeLa) of 39.4 µM, an IC50 (SMMC-7721) of 9.1 µM and an IC50 (K562) of 45.3 µM.

For `COc1cc(CN2CC(=O)Nc3cc(C(=O)NC4CCCCC4)ccc32)cc(OC)c1OC`, the IC50 (HeLa) was 41.8 µM, the IC50 (SMMC-7721) was 28 µM and the IC50 (K562) was 42.6 µM.

`COc1cc(C(=O)N2CC(=O)Nc3cc(C(=O)NC4CCCCC4)ccc32)cc(OC)c1OC` was tested, and the IC50 (HeLa) was over 50 µM, the IC50 (SMMC-7721) was 40.6 µM and the IC50 (K562) was over 50 µM.

For `COC(=O)c1ccc2c(c1)NC(=O)CN2C(=O)c1ccc(OC)c(OC)c1`, the IC50 (HeLa) was 1.42 µM, the inhibition (Tubulin (Homo sapiens)) was “Active” and the IC50 (SMMC-7721) was 1.32 µM. It also gave an IC50 (K562) of 3 µM.

Molecule `COC(=O)c1ccc2c(c1)NC(=O)CN2C(=O)c1ccc(OC)cc1` has an IC50 (HeLa) of 8.28 µM, an IC50 (SMMC-7721) of 5.4 µM and an IC50 (K562) of 7.72 µM.

In the case of `COc1cc(C(=O)N2CC(=O)Nc3cc(C(=O)Nc4ccccc4)ccc32)cc(OC)c1OC`, the IC50 (HeLa) is reported as 26.4 µM, the IC50 (SMMC-7721) is reported as 37.9 µM and the IC50 (K562) is reported as over 50 µM.

Work on `COC(=O)c1ccc2c(c1)NC(=O)CN2Cc1ccc(OC)cc1` yielded an IC50 (HeLa) of 16.4 µM, an IC50 (SMMC-7721) of 12.5 µM and an IC50 (K562) of 43.2 µM.
